Marks after values point to notes of the source that are not given here.
Legend:
human V2r = conditions: cited from earlier work; for Ki: human V2r ref 5
[1] = test system: F3II mouse mammary carcinoma cells; assay: Cell proliferation assay; type: cell-based; conditions: 72 h, concentration-dependent
Outline: (§1)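 Cells seeded at 2.5×10^3 per 200 μl in complete DMEM (10% FBS, 2 mM glutamine), attached overnight. They were then exposed to peptide (100–1,500 nM) or vehicle for 72 h at 37°C, 5% CO2. MTT was added for 4 h, the product dissolved in DMSO, and absorbance read at 570 nm. Untreated control OD was set as 100% viability. Results came from at least three independent experiments, mean ± SEM.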

F3II mammary tumours = assay: F3II subcutaneous tumour progression and spontaneous lung metastases; type: in vivo, BALB/c mice
Outline: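 Syngeneic female BALB/c mice were injected s.c. with 2×10^5 F3II cells. Dosing started 7 days later, at tumours of ~50 mm3, with 0.3 μg/kg i.v. thrice weekly against a saline vehicle. Caliper volumes were calculated as 0.52 × width² × length. Mice were necropsied on day 50, and Bouin-fixed lungs were scored for macroscopic nodules under a dissecting microscope. Data are mean ± SD.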

[2] = test system: HMVEC-L human microvascular endothelial cells; assay: Endothelial cell morphogenesis; type: cell-based; conditions: 100 nM, 24 h
MDA-MB-231 cells = assay: Clonogenic; type: cell-based, human; conditions: read-out: IC50 colony formation; MDA-MB-231, 7 days
Outline: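 MDA-MB-231 cells were grown in complete medium containing peptide (100–1,500 nM), with medium plus peptide renewed after 72 h. Colonies of >50 cells were counted 7 days after seeding. IC50 was derived by linear regression of the concentration–inhibition plot. Data are from at least three independent experiments, mean ± SEM.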

[3] = test system: F3II cells injected into the tail vein; assay: Experimental lung metastases assay; type: in vivo, BALB/c mice; conditions: 0.3 μg/kg i.v., two doses (time zero and 24 h), day 21
Outline: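 Female 8-week-old SPF BALB/c mice received 2×10^5 F3II cells in DMEM via the tail vein. Peptide at 0.3 μg/kg was given i.v. twice: at time zero and 24 h after cell injection. On day 21, lungs were excised, weighed, fixed in Bouin's solution and photographed, and lung nodules were counted.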

MDA-MB-231 xenografts = assay: MDA-MB-231 xenograft tumour progression; type: in vivo, BALB/c athymic mice; conditions: 0.3 μg/kg i.v. thrice weekly
Outline: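 Athymic BALB/c nude females were injected s.c. with 5×10^6 MDA-MB-231 cells in 300 μl of DMEM:Matrigel (1:1). From day 14, at tumours of ~50 mm3, mice received 0.3 μg/kg i.v. thrice weekly against a saline vehicle. Caliper volumes were calculated as 0.52 × width² × length. Growth rate is the slope of the linear regression of volume over time, mean ± SD.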

Acute toxicology study = type: in vivo, Wistar rats; conditions: for ALT / AST / Creatinine / Direct bilirubin / Fibrinogen / GGT / Glucose / Hematocrit / RBC / Total protein / WBC / Weight: 72 h, mean ± SD
VWF = conditions: after i.v. injection ref 4; cited from earlier work
[4] = test system: MCF-7 human breast carcinoma cells; assay: Cell proliferation assay; type: cell-based; conditions: 72-h exposure, 100–1,500 nM
Outline: as §1

[5] = test system: MDA-MB-231 human breast carcinoma cells; assay: Cell proliferation assay; type: cell-based; conditions: MDA-MB-231, tolvaptan 1,500 nM plus [V^4Q^5]dDAVP 1,500 nM
Outline: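 MDA-MB-231 cells were seeded at 2.5×10^3 per 200 μl in complete DMEM and attached overnight. They were then given 1,500 nM test peptide alone or with the competitive V2r antagonist tolvaptan (1,500 nM) for 72 h. MTT was added for 4 h, DMSO used to solubilise, and absorbance read at 570 nm. Untreated control was set as 100%. There were at least three independent experiments, mean ± SEM.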

In the case of 4-valine-dDAVP, the “affinity for the human V2r relative to dDAVP” value (human V2r; higher affinity than dDAVP ref 5) is given as 10 fold and the Ki (human V2r) is given as 2.2 nM.
In the case of `NC(=O)CC[C@@H]1NC(=O)[C@H](Cc2ccccc2)NC(=O)[C@H](Cc2ccc(O)cc2)NC(=O)CCSSC[C@@H](C(=O)N2CCC[C@H]2C(=O)N[C@H](CCCN=C(N)N)C(=O)NCC(N)=O)NC(=O)[C@H](CC(N)=O)NC1=O` [dDAVP, 1-deamino-8-D-arginine vasopressin], the “cytostatic effect on F3II cells” value [1] is reported as “mild cytostatic effect”, the spontaneous lung metastases (F3II mammary tumours; 0.3 μg/kg i.v. thrice weekly for 6 weeks, day 50) is reported as “not significant” and the final tumour volume (F3II mammary tumours; 0.3 μg/kg i.v. thrice weekly, mean ± SD, P>0.05, control 1822.3±1185) is reported as 1574.8±466.1 mm^3. The capillary-like tube formation [2] was “did not displayed any significant effects”, the IC50 (MDA-MB-231 cells) was 1440 nM and the Ki (human V2r) was 23.3 nM. The “reduction of the number of lung nodules” value [3] was 32%, the “reduction in the number of blood vessels (intratumoural vascular density)” value (MDA-MB-231 xenografts) was 30% and the tumour growth rate (MDA-MB-231 xenografts; mean ± SD, control 7.44±0.66) was 5.72±0.72 mm^3/day. It also gave an ALT (Acute toxicology study; 1 μg/kg single i.v.) of 22.8±3.4 IU/l, an AST (Acute toxicology study; 1 μg/kg single i.v.) of 36.6±11.6 IU/l and a Creatinine (Acute toxicology study; 1 μg/kg single i.v.) of 0.70 ± 0.16 mg/mL. The Direct bilirubin (Acute toxicology study; 1 μg/kg single i.v.) was 0.13 ± 0.04 mg/dL, the Fibrinogen (Acute toxicology study; 1 μg/kg single i.v.) was 221.0 ± 67.8 mg/dL and the GGT (Acute toxicology study; 1 μg/kg single i.v.) was 2.8±0.8 IU/l. For the same molecule, the Glucose (Acute toxicology study; 1 μg/kg single i.v.) was 207.0±25.7 ^d mg/dl, the Hematocrit (Acute toxicology study; 1 μg/kg single i.v.) was 40.4±2.3% and the RBC (Acute toxicology study; 1 μg/kg single i.v.) was 5.2±0.3 10^6/ml. For the same molecule, the Total protein (Acute toxicology study; 1 μg/kg single i.v.) was 6.6 ± 0.8 g/dL, the WBC (Acute toxicology study; 1 μg/kg single i.v.) was 4.8±0.3 10^3/ml and the Weight (Acute toxicology study; 1 μg/kg single i.v.) was 234.2 ± 8.1 g. It also gave an ALT (Acute toxicology study; 10 μg/kg single i.v.) of 22.6±3.4 IU/l, an AST (Acute toxicology study; 10 μg/kg single i.v.) of 30.0±5.6 IU/l and a Creatinine (Acute toxicology study; 10 μg/kg single i.v.) of 0.65 ± 0.08 mg/mL. For the same molecule, the Direct bilirubin (Acute toxicology study; 10 μg/kg single i.v.) was 0.14±0.02 ^d mg/dl, the Fibrinogen (Acute toxicology study; 10 μg/kg single i.v.) was 226.7 ± 48.4 mg/dL and the GGT (Acute toxicology study; 10 μg/kg single i.v.) was 2.6±0.9 IU/l. The Glucose (Acute toxicology study; 10 μg/kg single i.v.) was 218.8±20.0 ^d mg/dl, the Hematocrit (Acute toxicology study; 10 μg/kg single i.v.) was 40.5±2.7% and the RBC (Acute toxicology study; 10 μg/kg single i.v.) was 5.5±0.3 10^6/ml. For the same molecule, the Total protein (Acute toxicology study; 10 μg/kg single i.v.) was 6.9 ± 0.5 g/dL, the WBC (Acute toxicology study; 10 μg/kg single i.v.) was 4.4±0.5 10^3/ml and the Weight (Acute toxicology study; 10 μg/kg single i.v.) was 240.3 ± 9.4 g. The ALT (Acute toxicology study; 100 μg/kg single i.v.) was 21.3±2.1 IU/l, the AST (Acute toxicology study; 100 μg/kg single i.v.) was 47.5±17.8 IU/l and the Creatinine (Acute toxicology study; 100 μg/kg single i.v.) was 0.70 ± 0.09 mg/mL. For the same molecule, the Direct bilirubin (Acute toxicology study; 100 μg/kg single i.v.) was 0.17±0.03 ^d mg/dl, the Fibrinogen (Acute toxicology study; 100 μg/kg single i.v.) was 243.0 ± 63.1 mg/dL and the GGT (Acute toxicology study; 100 μg/kg single i.v.) was 3.0±1.2 IU/l. The Glucose (Acute toxicology study; 100 μg/kg single i.v.) was 230.7±12.1 ^d mg/dl, the Hematocrit (Acute toxicology study; 100 μg/kg single i.v.) was 41.8±3.4% and the RBC (Acute toxicology study; 100 μg/kg single i.v.) was 5.7±0.3 10^6/ml. The Total protein (Acute toxicology study; 100 μg/kg single i.v.) was 7.0 ± 0.5 g/dL, the WBC (Acute toxicology study; 100 μg/kg single i.v.) was 4.1±0.7 10^3/ml and the Weight (Acute toxicology study; 100 μg/kg single i.v.) was 241.8 ± 16.8 g. The safety profile (Acute toxicology study; reference standard, single i.v. 1, 10 or 100 μg/kg) was “consistent with previous observations”, the “time of peak levels of VWF release” value (VWF) was 60 to 90 min and the “effect on proliferation in MCF-7 cell cultures” value [4] was “mild reduction of proliferation”.
With `Cc1ccccc1C(=O)Nc1ccc(C(=O)N2CCCC(O)c3cc(Cl)ccc32)c(C)c1` (stereo not drawn) [tolvaptan] the “blockade of growth-modulating activity of [V^4Q^5]dDAVP” value [5] was “completely abolished”.
